One assay deals with Human rhinovirus 1A. The assay can be described thus: Concentration required to reduce Rhino virus type 1A induced plaque formation in HeLa cell culture to 50% of control. Type of assay: functional. To be noted: read-out: ID50 (the source's name). In outline:
(§1)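 HeLa monolayers were grown at 36 °C in Eagle's MEM with Earle's salts, 1% antibiotic and 7-10% heat-inactivated fetal calf serum, with serum cut to 1-2% for maintenance. Plaque reduction cultures were incubated 48-72 h at 33 °C. RV-1A was propagated in HeLa; RV-9 was ATCC VR489.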

The test system of assay [1] is Human rhinovirus sp. The assay can be described thus: Concentration required to reduce Rhino virus type 9 induced plaque formation in HeLa cell culture to 50% of control. The note with it: read-out: ID50 (the source's name). Type of assay: functional. In outline:
as §1

Assay [2] deals with Human rhinovirus sp. Briefly: Concentration required to reduce Rhino virus type 64 induced plaque formation in HeLa cell culture to 50% of control. Type of assay: functional. To be noted: read-out: ID50 (the source's name). In outline:
as §1

The test system of assay [3] is HeLa. The assay can be described thus: Lowest concentration at which the effect on HeLa cell colony formation became apparent. Type of assay: functional, Homo sapiens. In outline: (§2)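 The assay scored effects of compound on the growth and morphology of HeLa cell colonies. HeLa stocks were kept in Eagle's MEM with Earle's salts, 1% antibiotic and 7-10% heat-inactivated fetal calf serum at 36 °C. The value is the lowest concentration at which a colony effect became apparent.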

Assay [4] has as its system HeLa. The assay can be described thus: The cell growth inhibition ( CGI) concentration denotes the lowest concentration at which the effect on HeLa cell colony formation became apparent. The class given is functional, Homo sapiens. In outline: as §2
For assay [5], the system named is HeLa. Briefly: Concentration required to reduce Rhino virus type 64 induced plaque formation in HeLa cell culture to 50% of control; The highest concentration tested failed to provide 50% protection. The class given is functional. To be noted: Homo sapiens, read-out: ID50 (the source's name).
Assay [6] deals with HeLa. The assay can be described thus: Concentration required to reduce Rhino virus type 9 induced plaque formation in HeLa cell culture to 50% of control; The highest concentration tested failed to provide 50% protection. The note with it: Homo sapiens, read-out: ID50 (the source's name). Type of assay: functional. In outline:
(§3)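 HeLa monolayers were grown at 36 °C in Eagle's MEM with Earle's salts, 1% antibiotic and 7-10% heat-inactivated fetal calf serum, with serum cut to 1-2% for maintenance. Plaque reduction cultures were incubated 48-72 h at 33 °C. RV-1A was propagated in HeLa; RV-9 was ATCC VR489. Plaque counts as % of compound-free control were plotted against log concentration, and the 50% point was found by linear regression.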

Assay [7] deals with HeLa. The assay can be described thus: Concentration required to reduce Rhino virus type 1A induced plaque formation in HeLa cell culture to 50% of control; The highest concentration tested failed to provide 50% protection. The class given is functional. The note with it: Homo sapiens, read-out: ID50 (the source's name). In outline:
as §3

A short description of assay [8]: Activity against mengovirus.; No activity. The class given is functional.
The nature of assay [9]: Activity against polio type 2; No activity. Type of assay: functional.

Structures are written as SMILES. Activity calls are given as the source filed them. The rule behind the calls is not given here.

Consider `Clc1ccc(C2CCc3cc(Br)cnc3O2)cc1` (stereo unspecified), for which the IC50 with Human rhinovirus 1A, in the assay with Human rhinovirus sp. [1] and with Human rhinovirus sp. [2] was 30 nM in each case.

For the compound `Clc1ccc(C2CCc3cc(Cl)cnc3O2)cc1` (stereo unspecified), the CGI with HeLa [3] is 35 µM. Moreover, the IC50 was 700 nM with Human rhinovirus 1A, 640 nM in the assay with Human rhinovirus sp. [1] and 110 nM in the assay with Human rhinovirus sp. [2].

For `Clc1ccc(C2CCc3cccnc3O2)cc1Cl` (stereo unspecified), the IC50 is 70 nM in the assay on Human rhinovirus 1A, 2180 nM with Human rhinovirus sp. [1] and 640 nM in the assay on Human rhinovirus sp. [2].

Turning to `Clc1ccc(C2C=Cc3cc(Br)cnc3O2)cc1Cl` (stereo unspecified), the CGI in the assay with HeLa [4] was found to be 14 µM. Also, the IC50 in the assay with Human rhinovirus 1A is 530 nM; with Human rhinovirus sp. [1], 110 nM; in the assay with Human rhinovirus sp. [2], 60 nM.

For `CSc1cnc2c(c1)CCC(c1ccc(Cl)c(Cl)c1)O2` (stereo unspecified), in the assay with HeLa [4], the CGI was 15 µM. For the same compound, the results for the IC50 in the assay on Human rhinovirus 1A, in the assay with Human rhinovirus sp. [1] and in the assay on Human rhinovirus sp. [2] were 120 nM, 150 nM and 30 nM, respectively.

For `CS(=O)(=O)c1cnc2c(c1)CCC(c1ccc(Cl)c(Cl)c1)O2` (stereo unspecified), the CGI in the assay on HeLa [3] turned out to be 56 µM. For the same compound, the IC50 with Human rhinovirus 1A came to 470 nM; in the assay with Human rhinovirus sp. [1], 140 nM; with Human rhinovirus sp. [2], 10 nM.

As for `CS(=O)(=O)c1cnc2c(c1)CCC(c1ccc(Cl)cc1)O2` (stereo unspecified), the IC50 in the assay on Human rhinovirus 1A stood at 1420 nM; in the assay with Human rhinovirus sp. [1], 1420 nM; in the assay on Human rhinovirus sp. [2] it was 250 nM.

Regarding `Clc1cnc2c(c1)CCC(c1ccc(Cl)c(Cl)c1)O2` (stereo unspecified), in the assay on HeLa [3], the CGI was determined as 16 µM. Further, the IC50 was found to be 60 nM with Human rhinovirus 1A, 290 nM with Human rhinovirus sp. [1] and 30 nM with Human rhinovirus sp. [2].

In the case of `Brc1cnc2c(c1)C=CC(c1ccccc1)O2` (stereo unspecified), the results for the IC50 in the assay with Human rhinovirus 1A, in the assay with HeLa [5] and in the assay with HeLa [6] were 1490 nM, more than 3470 nM and more than 3470 nM, respectively.

For the compound `Clc1ccc(C2=CCc3cc(Br)cnc3O2)cc1Cl`, the IC50 with Human rhinovirus sp. [1] was 590 nM; in the assay with HeLa [6], more than 14000 nM; in the assay on Human rhinovirus sp. [2], 12900 nM.

In the case of `CS(=O)(=O)c1cnc2c(c1)CCC(c1ccccc1)O2` (stereo unspecified), in the assay on HeLa [7], the IC50 is more than 17000 nM.

With `Cc1ccc(C2CCc3cc(Br)cnc3O2)cc1` (stereo unspecified), the IC50 in the assay on Human rhinovirus 1A stood at 70 nM; in the assay on Human rhinovirus sp. [1] it was 390 nM; in the assay on Human rhinovirus sp. [2] it was 230 nM.

For the compound `CC1(c2ccc(Cl)c(Cl)c2)CCc2cc(Cl)cnc2O1` (stereo unspecified), the IC50 turned out to be 1090 nM in the assay with Human rhinovirus 1A, 580 nM in the assay with Human rhinovirus sp. [1] and 400 nM with Human rhinovirus sp. [2].

On to `Clc1ccc(C2C=Cc3cc(Cl)cnc3O2)cc1` (stereo unspecified), for which, in the assay on HeLa [4], the CGI amounted to 9 µM. Also, the IC50 in the assay with Human rhinovirus 1A came out at 180 nM; with Human rhinovirus sp. [1] it was 2300 nM; in the assay with Human rhinovirus sp. [2], 470 nM.

Turning to `Clc1ccc(C2CCc3cc(Br)cnc3O2)cc1Cl` (stereo unspecified), the CGI in the assay on HeLa [3] is 28 µM. Moreover, the IC50 amounted to 30 nM in the assay on Human rhinovirus 1A, 220 nM with Human rhinovirus sp. [1] and 60 nM with Human rhinovirus sp. [2]. Besides, the result in assay [8] and in assay [9] was inactive.

`Brc1cnc2c(c1)CCC(c1ccccc1)O2` (stereo unspecified): the IC50 with Human rhinovirus 1A was found to be 410 nM; in the assay on Human rhinovirus sp. [1] it was 4760 nM; with Human rhinovirus sp. [2], 3550 nM.

For the compound `C[S+]([O-])c1cnc2c(c1)CCC(c1ccc(Cl)c(Cl)c1)O2` (stereo unspecified), the IC50 worked out at 260 nM in the assay on Human rhinovirus 1A, 30 nM in the assay with Human rhinovirus sp. [1] and 9 nM with Human rhinovirus sp. [2].

With `CCCCSc1cnc2c(c1)CCC(c1ccc(Cl)c(Cl)c1)O2` (stereo unspecified), the IC50 was 2830 nM in the assay on Human rhinovirus 1A, 6300 nM in the assay with Human rhinovirus sp. [1] and 1390 nM in the assay with Human rhinovirus sp. [2].
